Active and inactive are the calls of the source. The calls are words filed in the database; no cut-off is given here.
Assays:
[1] = target: T1, G-protein coupled receptor 39 (Homo sapiens, UniProt O43194); assay: Agonist activity at human GPR39 expressed in HEK293 cells by IP1 assay; assay type: functional, cell-based
T1 sequence (O43194 whole entry): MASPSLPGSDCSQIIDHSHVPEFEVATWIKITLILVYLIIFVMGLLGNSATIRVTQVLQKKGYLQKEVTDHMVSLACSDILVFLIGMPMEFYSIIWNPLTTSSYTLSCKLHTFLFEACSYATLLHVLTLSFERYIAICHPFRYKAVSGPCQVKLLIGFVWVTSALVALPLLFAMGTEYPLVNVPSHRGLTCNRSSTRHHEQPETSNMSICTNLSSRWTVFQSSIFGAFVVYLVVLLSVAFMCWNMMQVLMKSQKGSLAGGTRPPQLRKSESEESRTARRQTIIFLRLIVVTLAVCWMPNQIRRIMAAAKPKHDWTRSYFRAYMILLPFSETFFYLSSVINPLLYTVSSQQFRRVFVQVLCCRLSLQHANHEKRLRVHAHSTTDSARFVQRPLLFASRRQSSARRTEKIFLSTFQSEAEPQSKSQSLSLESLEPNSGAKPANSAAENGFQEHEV
Outline: (§1)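 Gαq signalling read as inositol-1-phosphate (IP1) accumulation in HEK293 cells overexpressing human, mouse or rat GPR39. EC50 taken from an 11-point dose–response curve run in triplicate. Replicates range from 1 to 4, with standard deviation where available.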

[2] = Hepatic clearance in rat liver microsomes; assay type: ADME
Outline: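 Predicted hepatic clearance calculated from intrinsic clearance in rat liver microsomes.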

[3] = target: T2, G-protein coupled receptor 39 (Mus musculus, UniProt Q5U431); assay: Agonist activity at mouse GPR39 expressed in HEK293 cells by IP1 assay; assay type: functional, cell-based; outline: as §1
T2 sequence (Q5U431 whole entry): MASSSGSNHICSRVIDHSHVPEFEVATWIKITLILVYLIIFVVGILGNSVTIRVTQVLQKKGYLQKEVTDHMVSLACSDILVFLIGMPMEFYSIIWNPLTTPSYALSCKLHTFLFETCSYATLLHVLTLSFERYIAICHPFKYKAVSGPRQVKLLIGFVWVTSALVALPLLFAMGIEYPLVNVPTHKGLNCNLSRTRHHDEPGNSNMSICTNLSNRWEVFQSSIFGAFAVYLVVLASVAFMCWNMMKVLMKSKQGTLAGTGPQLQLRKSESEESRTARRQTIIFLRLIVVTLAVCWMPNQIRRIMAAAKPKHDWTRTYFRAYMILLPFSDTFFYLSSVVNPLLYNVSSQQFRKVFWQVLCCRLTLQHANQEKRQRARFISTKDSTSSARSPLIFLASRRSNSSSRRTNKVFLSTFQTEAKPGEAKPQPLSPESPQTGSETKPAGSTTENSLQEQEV

[4] = target: T1, G-protein coupled receptor 39; assay: Agonist activity at human GPR39 expressed in HEK293 cells by cAMP assay; assay type: functional, cell-based
Outline: (§2)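 cAMP accumulation (Gαs signalling) in HEK293 cells overexpressing human GPR39. Dose–response curve run in triplicate, 1–16 replicates. EC50 derived from the curve. Percent efficacy is expressed relative to the cAMP response to 25 μM forskolin.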

[5] = target: T3, Protein Gpr39 (Rattus norvegicus, UniProt A6QR73); assay: Agonist activity at rat GPR39 expressed in HEK293 cells by IP1 assay; assay type: functional, cell-based; outline: as §1
T3 sequence (A6QR73 whole entry): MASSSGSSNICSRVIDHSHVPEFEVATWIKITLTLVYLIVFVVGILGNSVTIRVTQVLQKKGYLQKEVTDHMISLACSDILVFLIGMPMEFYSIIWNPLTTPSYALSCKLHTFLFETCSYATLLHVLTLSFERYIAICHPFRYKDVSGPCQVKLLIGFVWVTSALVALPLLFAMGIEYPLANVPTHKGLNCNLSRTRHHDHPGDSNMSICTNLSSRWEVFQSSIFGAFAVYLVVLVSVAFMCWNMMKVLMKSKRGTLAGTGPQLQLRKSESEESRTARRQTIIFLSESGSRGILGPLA

[6] = Induction of GLP1 secretion in mouse STC1 cells incubated for 2 hrs by fluorescent bead based ELISA method; assay type: functional, cell-based; details: STC-1, 2 h
Outline: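 Mouse enteroendocrine STC-1 cells, which express endogenous GPR39, were assayed for GLP-1 secretion over a dose–response run in triplicate. Maximal activity is expressed as fold increase in GLP-1 over the DMSO control.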

[7] = Protection against cytokine-induced cell death in rat INS-1E cells assessed as caspase 3/7 activity; assay type: functional, cell-based
Outline: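 Rat insulinoma INS-1E cells (beta-cell phenotype) were treated with cytokines to induce cell death. Caspase 3/7 activity was the read-out. Dose–response run in triplicate.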

[8] = target: T4, G-protein coupled receptor 39 (Homo sapiens) (UniProt O43194); assay: Agonist activity at human GPR39 expressed in HEK293 cells by cAMP assay relative to forskolin; assay type: functional, cell-based; outline: as §2
T4 sequence (whole entry): T1 sequence (O43194 whole entry)

[9] = target: T2, G-protein coupled receptor 39; assay: Agonist activity at mouse GPR39 by IP1 assay; assay type: functional; outline: as §1
[10] = target: T1, G-protein coupled receptor 39; assay: Agonist activity at human GPR39 by IP1 assay; assay type: functional; outline: as §1
[11] = target: T3, Protein Gpr39; assay: Agonist activity at rat GPR39 by IP1 assay; assay type: functional; outline: as §1
[12] = Aqueous solubility at pH 6.8; assay type: physicochemical
[13] = system: Mus musculus; assay: Increase in GLP1 level in C57BL/6 mouse at 30 mg/kg, po concurrently dosed with 3 mg/kg, po DPP4 inhibitor PKF275-055 followed by glucose challenge after 1 hr post drug dose; assay type: functional
Outline: (§3)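 Male C57BL/6 mice were dosed orally with compound together with a DPP-IV inhibitor. After 1 h they were challenged with oral glucose at 3 g/kg. Active GLP-1 and plasma exposure were measured 30 min later. One-way ANOVA with Dunnett's post-test against the vehicle group.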

[14] = Permeability from apical to basolateral side in human Caco2 cells; assay type: ADME, cell-based; details: Caco-2, read-out: permeability
[15] = Plasma concentration in C57BL/6 mouse at 30 mg/kg, po concurrently dosed with 3 mg/kg, po DPP4 inhibitor PKF275-055 followed by glucose challenge after 1 hr post drug dose; assay type: ADME, organism-based; outline: as §3
[16] = Oral bioavailability in Sprague-Dawley rat at 3 mg/kg; assay type: ADME, organism-based; details: in vivo
Outline: (§4)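 Sprague–Dawley rats received a single iv dose of 1 mg/kg, with clearance measured, or an oral dose of 3 mg/kg, with bioavailability (F) measured.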

[17] = Clearance in Sprague-Dawley rat at 1 mg/kg, iv administered as single dose; assay type: ADME, organism-based; parameters: dose 1 mg/kg, route intravenous; details: in vivo; outline: as §4
[18] = Clearance in Sprague-Dawley rat at 2 mg/kg, iv administered as single dose; assay type: ADME, organism-based; parameters: dose 2 mg/kg, route intravenous; details: in vivo
Outline: (§5)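 Sprague–Dawley rats received a single iv dose of 2 mg/kg or an oral dose of 5 mg/kg. Vehicle was 10% NMP, 30% PEG200 and 5% Solutol in water. Clearance was taken from the iv arm and bioavailability from the oral arm.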

[19] = Oral bioavailability in Sprague-Dawley rat at 5 mg/kg; assay type: ADME, organism-based; details: in vivo; outline: as §5
[20] = target: T4, G-protein coupled receptor 39 (Homo sapiens); assay: Agonist activity at human GPR39 expressed in HEK293 cells in presence of sub-EC50 dose of zinc chloride by IP1 assay; assay type: functional, cell-based

| SMILES | EC50 [1] | CLhep predicted [2] | EC50 [3] | further results |
| --- | --- | --- | --- | --- |
| CNC(=O)c1ccc(CNc2cc(-c3ccccn3)nc(NC)n2)cc1 | 30 nM | 31.9 mL/min/kg | 8 nM | – |
| CNc1nc(NCc2ccc(NC(C)=O)cc2)cc(-c2ccccn2)n1 | 5 nM | 35.9 mL/min/kg | 2 nM | EC50 [4]: 550 nM; EC50 [5]: 2 nM; EC50 [6]: 4400 nM; EC50 [7]: 1200 nM; Efficacy [8]: 48% |
| CNc1nc(NC2(c3ccc(Cl)cc3)CCC2)cc(-c2ccccn2)n1 | 25 nM | > 52.3 mL/min/kg | 34 nM | – |
| CNc1nc(NCc2ccc(NC(C)=O)cc2F)cc(-c2ccccn2)n1 | 1 nM | 25.9 mL/min/kg | – | EC50 [4]: 350 nM; EC50 [5]: 0.6 nM; EC50 [6]: 200 nM; EC50 [7]: 40 nM; Efficacy [8]: 55% |
| CNc1nc(NCc2ccc(OC(F)(F)F)cc2)cc(-c2ccccn2)n1 | 13 nM | > 52.3 mL/min/kg | 7 nM | – |
| CNc1nc(NCC2CCCCC2)cc(-c2ccccn2)n1 | 11 nM | – | 10 nM | – |
| O=S(=O)(NC[C@H]1CC[C@H](CNc2nc(NC3CC3)cc(-c3ccccn3)n2)CC1)c1cccc(F)c1 | – | 51.2 mL/min/kg | – | EC50 [9]: 4 nM; EC50 [10]: 202 nM; EC50 [11]: 12 nM; solubility [12]: < 5 µM |
| CNc1nc(NCc2ccc(Cl)cc2Cl)cc(-c2ccccn2)n1 | 0.8 nM | > 52.3 mL/min/kg | 0.5 nM | – |
| CNc1nc(NCC2CC2)cc(-c2ccccn2)n1 | 164 nM | – | 115 nM | – |
| CNc1nc(NCc2ccc(NS(C)(=O)=O)cc2)cc(-c2ccccn2)n1 | 3 nM | 33.6 mL/min/kg | 8 nM | EC50 [4]: 180 nM; EC50 [5]: 3 nM; fold change (FC) [13]: <2; EC50 [6]: 1300 nM; EC50 [7]: 400 nM; Efficacy [8]: 55%; Papp A→B [14]: 6.9 ×10⁻⁶ cm/s; concentration at 1 h [15]: 2000 nM |
| CNc1nc(NCc2ccc(S(C)(=O)=O)cc2)cc(-c2ccccn2)n1 | 36 nM | 34.1 mL/min/kg | 185 nM | bioavailability [16]: 45%; clearance [17]: 18 mL/min/kg |
| CN(C)c1nc(NCC2CC2)cc(-c2ccccn2)n1 | > 25000 nM | – | 6720 nM | – |
| CNc1nc(Nc2ccc(N(C)C(C)=O)cc2)cc(-c2ccccn2)n1 | 1180 nM | – | 2610 nM | – |
| O=S(=O)(NC[C@H]1CC[C@H](CNc2cc(-c3ccccn3)nc(NC3CC3)n2)CC1)c1cccc(F)c1 | – | – | – | clearance [18]: 42 mL/min/kg; bioavailability [19]: 25%; EC50 [9]: 3 nM; EC50 [10]: 11 nM; EC50 [11]: 1 nM |
| FC(F)(F)Oc1ccc(CNc2nc(NCC3CC3)cc(-c3ccccn3)n2)cc1 | 600 nM | – | 22 nM | – |
| CC(C)(C)CNc1nc(NCC2CC2)cc(-c2ccccn2)n1 | 5000 nM | – | 1500 nM | – |
| COCCNc1nc(NCC2CC2)cc(-c2ccccn2)n1 | 2200 nM | – | 10000 nM | – |
| c1ccc(-c2cc(NCC3CC3)ncn2)nc1 | 22000 nM | – | 10000 nM | – |
| [Cl-].[Cl-].[Zn+2] [ZINC CHLORIDE] | – | – | – | EC50 [4]: 3600 nM; EC50 [5]: 4040 nM; Efficacy [8]: 48% |
| Cc1nc(NCc2ccc(Cl)cc2)cc(-c2ccccn2)n1 | 81 nM | > 52.3 mL/min/kg | 17 nM | – |
| FC(F)(F)CNc1nc(NCc2ccc(Cl)cc2)cc(-c2ccccn2)n1 | 60 nM | > 52.3 mL/min/kg | 1 nM | – |
| CNc1nc(NCc2ccc(Cl)cc2)cc(-c2ccccn2)n1 | 15 nM | – | 3 nM | – |
| CNc1nc(NCc2ccncc2)cc(-c2ccccn2)n1 | 87 nM | – | 304 nM | – |
| O=S(=O)(NC[C@H]1CC[C@H](CNc2cc(-c3ccccn3)nc(NCC3CC3)n2)CC1)c1ccc(F)cc1 | – | – | – | Activity [20]: Active |
| CNc1nc(NCC(C)(C)C)cc(-c2ccccn2)n1 | 73 nM | – | 365 nM | – |
